Measurements taken from article PMC5384256 (Bioconjugate chemistry, 2015).
Several values for one entry are separate records, joined by “and”; a condition that tells them apart may be missing. Equal entries are not always repeated. Where no end group is shown, it is not given here. Cy5.5 = Cy5.5 fluorophore

How the values were obtained:
p-HER2 = test: Western blot p-HER2, SKBR3 cells; format: cell-based, Human; settings: 48 h
Summary of the method: (§1)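 SKBR3 cells (McCoy's) in 6-well plates at ~60% confluence got unlabeled test peptide at 5 or 100 μM. A tyrosine kinase inhibitor positive control was used at 1–1000 nM, alongside 1% DMSO and untreated controls. Cells were harvested at 48 h for Western blot. Antibodies covered total HER2, AKT and ERK1/2, phospho-HER2 (Tyr1248), phospho-AKT (pS473), phospho-ERK1/2 and tubulin.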

p-AKT = test: Western blot p-AKT, SKBR3 cells; format: cell-based, Human; settings: 48 h
Summary of the method: as §1

p-ERK = test: Western blot p-ERK, SKBR3 cells; format: cell-based, Human; settings: 48 h
Summary of the method: as §1

Flo1-HER2 cells = test: Confocal microscopy of FITC-labeled lead peptides with Flo1-HER2 cells; format: cell-based; settings: 10 μM, 4 °C, 1 h, quadruplicate, data log base 2
Summary of the method: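 Flo1-HER2 cells (DMEM + G418) and Q-hTERT control cells (Keratinocyte-SFM), ~7500 cells on coverslips, were grown to ~70% confluence and washed with cold PBS. They got 10 μM FITC-labeled peptide for 1 h at 4 °C, were washed 3×, fixed in ice-cold 4% PFA for 10 min and mounted with DAPI. Confocal imaging used a 63× oil objective, in quadruplicate.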

HER2 on HT29 cells [1] = test: siRNA knockdown of HER2, HT29 cells; format: cell-based, Human; settings: HT29 siCL vs siHER2; confocal; average of 3 images
Summary of the method: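 HT29 cells were seeded at 30% confluence in McCoy's 5A with 10% FBS and no antibiotics. Next day they were transfected with HER2-targeting siRNA or a nontargeting pool, and knockdown was confirmed by Western blot. Cy5.5-labeled test peptide and AF488 anti-HER2 binding were imaged confocally, with intensities quantified from 3 independent images.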

HER2 on HT29 cells [2] = test: Apparent association time constant by flow cytometry; format: binding, Human; settings: 5 μM KSP*-Cy5.5, 4 °C, 0-60 min, from k = 0.14 min^−1
HER2 on HT29 cells [3] = test: Confocal fluorescence microscopy, HT29 cells; format: cell-based, Human; settings: peptides 5 μM, 30 min, 4 °C
Summary of the method: (§2)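 Cells were cultured at 37 °C, 5% CO2 with 10% FBS and 1% pen/strep: HT29 in McCoy's, SW480 in DMEM. After a PBS wash, cells got 5 μM Cy5.5-labeled test or control peptide for 30 min at 4 °C, were washed 3×, fixed in ice-cold 4% PFA for 10 min and mounted with DAPI. Imaging used Cy5.5 and DAPI filters. Intensities were quantified from 3 independent images.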

[4] = test system: HER2 overexpressed by mouse colonic dysplasia; test: Peptide immunofluorescence on mouse colonic adenoma sections; settings: 2 μM, 10 min, RT, confocal
Summary of the method: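 Serial 5-μm sections of formalin-fixed mouse colonic adenoma were incubated with 2 μM Cy5.5-labeled test or control peptide for 10 min at RT. Sections were washed 3× with PBS and mounted with DAPI for confocal imaging. Adjacent sections were H&E stained.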

[5] = test system: HER2 in colonic adenomas of CPC;Apc mice; test: In vivo NIR endoscopic imaging of mouse colonic dysplasia, systemic peptide; settings: n = 4, i.v. tail vein, 200 μL of 300 μM
Summary of the method: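 Isoflurane-anaesthetized CPC;Apc mice received 200 μL of 300 μM Cy5.5-labeled test peptide via tail vein. NIR endoscopy was done before injection for baseline, then after injection until maximum signal. The adenoma-to-normal intensity ratio came from regions of interest at each time point.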

HER2 on SW480 cells = test: Confocal fluorescence microscopy, SW480 cells; format: cell-based, Human; settings: peptides 5 μM, 30 min, 4 °C
Summary of the method: as §2

HER2 on HT29 cells [6] = test: Co-localization of peptide and anti-HER2 antibody binding, HT29 cells; format: cell-based, Human; settings: KSP*-Cy5.5 5 μM, 1 h, 4 °C, then anti-HER2 and AF488 secondary
Summary of the method: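 HT29 cells got 5 μM Cy5.5-labeled test peptide first (1 h, 4 °C), at under 10 μM to limit interference with antibody binding. Cells were washed, fixed in 4% PFA for 5 min, then stained with primary anti-HER2 and AF488 secondary. Co-localization was scored as Pearson's correlation coefficient.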

[7] = test system: HER2 overexpressed by human proximal colonic neoplasia; test: Peptide immunofluorescence on FFPE human proximal colon specimens; settings: KSP*-Cy5.5 5 μM, 10 min, RT
Summary of the method: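 FFPE 5-μm sections were deparaffinized, then antigen-retrieved in 10 mM sodium citrate, 0.05% Tween, pH 6.0, at boiling then sub-boiling for 15 min. They were blocked with protein serum for 15 min at RT and stained with 5 μM Cy5.5-labeled test peptide for 10 min at RT. After PBS washes, anti-HER2 was applied overnight at 4 °C. Mean intensity was read from three 20×20 μm² epithelial boxes per image, avoiding saturated regions. Analysis used log2 transform if needed, one-way ANOVA with Tukey comparisons, and Pearson's coefficient for co-localization.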

[8] = test system: HER2 in colonic adenomas of CPC;Apc mice; test: In vivo NIR endoscopic imaging of mouse colonic dysplasia, topical peptide; settings: topical 100 μM, 1.5 mL
Summary of the method: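 Cy5.5-labeled peptides, 100 μM in 1.5 mL, were delivered into the colon through the endoscope instrument channel and left 5 min. The colon was rinsed 3× with tap water before NIR imaging with a small animal endoscope. Imaging was repeated 2–3 days later with the control peptide. Target-to-background ratios came from mean ROI intensities.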

dysplastic polyps = settings: FITC-labeled, topical application, patients; cited from earlier work
[9] = target: Human epidermal growth factor receptor 2 (HER2), endogenous on human cells and tissue (human, UniProt P04626 23-1255); test: flow cytometry on cells
[10] = lapatinib 1, 25, 100, 1000 nM, concentration dependent
[11] = human proximal colon FFPE, n = 30, mean ± sem

CS(=O)(=O)CCNCc1ccc(-c2ccc3ncnc(Nc4ccc(OCc5cccc(F)c5)c(Cl)c4)c3c2)o1 [lapatinib, reference compound]
Expression of p-HER2 (p-HER2; [10]): reduced expression | Expression of p-AKT (p-AKT; [10]): reduced expression | Expression of p-ERK (p-ERK; [10]): reduced expression

KSPNPRF
Mean fluorescence intensity (rank among top 5 peptides) (Flo1-HER2 cells): highest mean fluorescence intensity

KSPNPRF [KSP*-Cy5.5]
Binding to siCL treated control cells compared to siHER2 knockdown cells (HER2 on HT29 cells [1]): significantly greater | Apparent association time constant, as time (HER2 on HT29 cells [2]): 7.1 min and 7.14 min | Binding to cell surface (HER2 on HT29 cells [3]): binds to the surface | Staining of normal colon [4]: Minimal staining | Time of peak T/B ratio (mean intensity) [5]: 100 min | Binding to cell surface (HER2 on SW480 cells): binds to the surface | Co-localization with anti-HER2-AF488, Pearson's coefficient (HER2 on HT29 cells [6]): 0.74 | Co-localization with anti-HER2-AF488, Pearson's correlation coefficient ([7]; human colonic dysplasia, then anti-HER2): 0.50 | Mean fluorescence intensity, hyperplastic polyps ([7]; human proximal colon FFPE, n = 12, mean ± sem): 0.12 ± 0.08 | Mean fluorescence intensity, sessile serrated adenomas ([7]; human proximal colon FFPE, n = 13, mean ± sem): 6.07 ± 0.73 | Mean fluorescence intensity, normal [7, 11]: 2.72 ± 0.31 | Mean fluorescence intensity, sporadic adenomas [7, 11]: 11.9 ± 0.61 | NIR fluorescence at flat adenoma [8]: increased intensity with visible crypt-like structures | NIR fluorescence at polypoid adenoma [8]: increased intensity

KSPNPRF [KSP*]
Apparent association time constant, as time (HER2 on HT29 cells [2]): 7.1 min | Phosphorylation of HER2 (p-HER2) (p-HER2; KSP* 5 and 100 μM, Tyr1248): no change | Phosphorylation of AKT (p-AKT) (p-AKT; KSP* 5 and 100 μM, pS473): no change | Phosphorylation of ERK (p-ERK) (p-ERK; KSP* 5 and 100 μM): no change

PPSNFKR [PPS*-Cy5.5]
Binding to cell surface (HER2 on HT29 cells [3]): minimal binding | Staining of normal colon [4]: Minimal staining | Binding to cell surface (HER2 on SW480 cells): minimal binding | NIR fluorescence at flat adenoma [8]: minimal signal | NIR fluorescence at polypoid adenoma [8]: minimal signal

VRPMPLQ
Binding in vivo on dysplastic polyps (dysplastic polyps): specific binding was validated

B1: KSP*-Cy5.5 (KSPNPRF peptide labeled with Cy5.5 via a GGGSK linker) (peptide)
peptide: KSPNPRFGGGSK(Cy5.5)-NH2
Kd [9]: 21 nM
